Screens from PubChem.
KCNK3 block: human KCNK3 channel inhibitors, primary screen, CHO cells, FluxOR thallium flux, B-score; Potassium channel subfamily K member 3 (Homo sapiens), O14649; FluxOR fluorescence; active compounds read low; B-score at 10 µM; hit rate 0.84% among 340,000;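 active = B-score under library mean minus 4 SD, starting fluorescence ratio at most library mean plus 5 SD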;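 also: more negative B-score means stronger inhibition of thallium flux through KCNK3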
hERG rescue: hERG rescue from dofetilide block, primary screen, cell-based, CHO-hERG, FluxOR thallium flux, dofetilide IC70 | Voltage-gated inwardly rectifying potassium channel KCNH2 (Homo sapiens), Q12809 | dofetilide IC70 present | activation (rescue from dofetilide block), less the hit threshold, % at 10 µM | hit rate 0.51% among 310,000 | AID 1511, 2009;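 active = activation above the mean of controls blocked by dofetilide plus 5 SD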;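 also: thallium influx through hERG after potassium depolarization seen as dye fluorescence rise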
Target sequence (Q12809 whole entry, looked up): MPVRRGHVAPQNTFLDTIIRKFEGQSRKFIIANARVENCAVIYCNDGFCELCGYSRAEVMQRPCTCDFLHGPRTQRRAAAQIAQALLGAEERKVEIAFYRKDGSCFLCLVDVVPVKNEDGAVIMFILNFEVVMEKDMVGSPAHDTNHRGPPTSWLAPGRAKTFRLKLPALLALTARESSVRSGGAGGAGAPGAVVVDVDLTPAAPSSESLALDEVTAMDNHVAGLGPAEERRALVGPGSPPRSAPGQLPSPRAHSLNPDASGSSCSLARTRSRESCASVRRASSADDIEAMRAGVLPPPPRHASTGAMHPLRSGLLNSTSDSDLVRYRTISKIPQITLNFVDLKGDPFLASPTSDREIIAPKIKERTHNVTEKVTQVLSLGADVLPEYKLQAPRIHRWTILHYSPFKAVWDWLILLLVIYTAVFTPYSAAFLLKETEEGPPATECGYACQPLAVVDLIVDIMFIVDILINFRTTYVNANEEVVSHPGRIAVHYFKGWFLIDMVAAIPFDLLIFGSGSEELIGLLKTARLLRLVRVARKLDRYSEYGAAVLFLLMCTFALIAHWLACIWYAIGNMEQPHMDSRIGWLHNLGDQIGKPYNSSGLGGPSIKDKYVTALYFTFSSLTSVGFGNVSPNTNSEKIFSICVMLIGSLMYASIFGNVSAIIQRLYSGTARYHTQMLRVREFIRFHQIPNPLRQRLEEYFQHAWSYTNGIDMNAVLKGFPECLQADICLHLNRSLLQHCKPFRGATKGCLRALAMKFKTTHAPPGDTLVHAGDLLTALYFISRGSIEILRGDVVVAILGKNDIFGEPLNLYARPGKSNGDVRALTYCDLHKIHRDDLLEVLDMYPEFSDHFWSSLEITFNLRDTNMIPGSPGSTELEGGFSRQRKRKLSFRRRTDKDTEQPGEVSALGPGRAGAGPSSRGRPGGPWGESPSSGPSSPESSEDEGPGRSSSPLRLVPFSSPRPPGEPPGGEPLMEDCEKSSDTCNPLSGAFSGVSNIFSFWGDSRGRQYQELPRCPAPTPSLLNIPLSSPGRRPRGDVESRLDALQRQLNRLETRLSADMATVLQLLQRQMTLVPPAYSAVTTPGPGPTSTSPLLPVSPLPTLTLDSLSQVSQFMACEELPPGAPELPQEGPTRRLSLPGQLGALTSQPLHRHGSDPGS
KCNK9 block: KCNK9 potassium channel inhibitors, primary screen, HEK293 cells, thallium flux; FluxOR thallium flux fluorescence; active compounds read low; hit rate 1.2% among 310,000; AID 488922, 2010; Potassium channel subfamily K member 9 (Homo sapiens), Q9NPC2; B-score at 10 µM;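 active = ratio B-score over 3 SD below the library mean, with starting fluorescence within 5 SD of its mean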;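 also: negative B-score means less thallium flux so channel inhibition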
KCNQ1 inh: inhibitors of human KCNQ1 channel, primary screen, cell-based, thallium flux, high-throughput | Potassium voltage-gated channel subfamily KQT member 1 (Homo sapiens), P51787 | CHO-K1 KCNQ1, FluxOR thallium flux fluorescence; active compounds read high | B-score at 10 µM | hit rate 1.3% among 310,000 | AID 2642, 2010;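 active = compounds whose thallium flux B-score, printed positive for inhibition, exceeds three library SD while starting fluorescence stays within three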;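 also: channel opened by potassium depolarization with thallium stimulus after 20 min compound exposure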
KCNQ1 act: potentiators or activators of KCNQ1 channel, primary screen, cell-based, thallium flux, high-throughput; CHO-K1 KCNQ1, thallium flux FluxOR fluorescence; active compounds read high; B-score at 10 µM; hit rate 0.35% among 310,000;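 active = fluorescence ratio B-score, a plate-corrected score, at least three library SD, with initial intensity B-score within 5 SD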
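assay system = KCNQ1-transfected CHO-K1 cells | medium = assay buffer with matched DMSO | probe or stimulus = depolarizing K+/Tl+ stimulus, K2SO4 and Tl2SO4 each 12.5 mM in 5x stock | dosing = single dose | incubation = dye 90 min, compound 20 min, room temperature | detection = kinetic FluxOR fluorescence, 10 s baseline plus 110 s post-stimulus | evaluation = ratio B score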
KCNK9 inh conf: KCNK9 potassium channel inhibitors, confirmation, HEK293 cells, thallium flux, duplicate; shares compounds with KCNK9 block; FluxOR thallium flux fluorescence; inhibition, % at 10 µM; hit rate 43% among 4,900;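 active = thallium signal inhibited by more than 5 SD of the compound-free buffer control wells, on both duplicate plates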;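 also: 0% = assay buffer control wells without compound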
Kir2-1 spec: mouse Kir2.1 channel inhibition, confirmation, selectivity assay for KCNK9 modulator project, cell-based, HEK293, thallium flux; hit rate 4% among 4,900; Kir2.1 cells, FluxOR thallium flux fluorescence; inhibition, % at 10 µM; shares compounds with KCNK9 block;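 active = thallium signal drop more than 5 SD beyond the mean of the no-compound control wells, seen in both duplicate plates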;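 also: signal is fluorescence rise after thallium addition divided by baseline fluorescence; plate controls were assay buffer only for no effect and full block by chlorpromazine control for full effect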
HEK293 Tl ctr: thallium flux in non-induced HEK293 cells, confirmation, counter-screen for KCNK9 inhibitor project, cell-based, second counter screen, non-induced KCNK9-HEK293; shares compounds with KCNK9 block; FluxOR thallium flux; inhibition, % at 10 µM; hit rate 40% among 4,900; AID 492997, 2010;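 active = thallium signal drop beyond 5 SD of the untreated control mean, on both duplicate plates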;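 also: plate controls were buffer only IC0 wells for no effect and SID17386958 at its maximal inhibitory level for full effect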
* = called active by the depositor; i = inactive; . = not tested or not shown. Most compounds without a hit are left out; they make up all but 3.1% or so of the library.

SMILES	KCNK3 block	hERG rescue	KCNK9 block	KCNQ1 inh	KCNQ1 act	KCNK9 inh conf	Kir2-1 spec	HEK293 Tl ctr
CCC(NC(=O)c1cccc(Cn2cc([N+](=O)[O-])cn2)c1)c1ccc(C(C)C)cc1 (stereo not drawn)	i	-9	-14*	i	i	62%*	i	42%*
CC1CCCCN1C(=O)CSc1nc(C2CC2)nc2c1cnn2-c1ccccc1 (stereo not drawn)	i	-10	-11*	i	i	56%*	i	i
O=C(Nc1cccc(Cl)c1)C1=Cc2cc(Cl)ccc2OC1	i	-10	i	i	i	.	.	.
Cc1nn(-c2ccccc2)c(Cl)c1/C=N/NC(=O)c1ccco1	i	-4	-8.7*	i	i	50%*	i	28%*
Cc1ccc(Cc2cc(-c3ccc(C)cc3)n[nH]c2=O)cc1	i	-9	i	i	i	.	.	.
CCOc1ccc(S(=O)(=O)N2CCN(Cc3ccc4c(c3)OCO4)CC2)cc1Cl	i	-5	i	i	i	i	i	i
CCn1cnc2c1c(=O)n(Cc1cccc([N+](=O)[O-])c1)c(=O)n2Cc1ccccc1	i	-7	i	i	i	i	i	i
Cc1c(/C=N/n2cnnc2)c2ccccc2n1CCOc1ccc(Cl)cc1	i	-12	-8.2*	i	i	i	i	i
CC(=O)/C(=N/Nc1ccc([N+](=O)[O-])cc1)N1CCCc2ccccc21	i	-1	i	i	i	.	.	.
Cc1cc(NC(=O)CCC(=O)N(CCC(C)C)C(C(=O)NCC2CCCO2)c2ccccc2C)no1 (stereo not drawn)	i	-6	i	i	i	.	.	.
COc1ccc2c(c1)C1=NN(/C(C)=C/C(C)=O)C(c3cccc(F)c3)C1CC2 (stereo not drawn)	i	-16	-12*	i	i	44%*	i	33%*
O=C(NCc1ccc2c(c1)OCO2)c1cccc(Cl)c1	i	-1	i	i	i	.	.	.
COc1ccc(OC)c(Nc2ncnc3sc(-c4ccccc4)cc23)c1	i	-9	-11*	i	i	i	i	32%*
N#C/C(=C/c1ccc(N2CCOCC2)o1)c1nc2ccccc2[nH]1	i	.	.	.	.	.	.	.
Cc1c(CCOC(=O)c2ccccc2)sc[n+]1CC(=O)c1ccc(Br)cc1	i	-17	i	i	i	.	.	.
Cc1ccc(S(=O)(=O)NN2C(=O)/C(=C/c3ccc(F)cc3)SC2=S)cc1	i	-2	i	i	i	.	.	.
COc1ccccc1/C=C/C(=O)OCC(=O)NCc1ccc2c(c1)OCO2	i	.	.	.	.	.	.	.
O=C(NCc1cccs1)C1CCCN1C(=O)Nc1ccc(Cl)cc1 (stereo not drawn)	.	-6	i	i	i	.	.	.
CCOc1ccc(NC(=O)CN(C)C(=O)c2cc(S(=O)(=O)N3CCCCC3)ccc2Cl)cc1OCC	i	-14	i	i	i	.	.	.
COc1cc2c(cc1OC)N1C(=O)CC(OCC(=O)O)C3C4CC5(CCN5C(=O)C4=O)C2C31 (stereo not drawn)	i	-2	i	i	i	.	.	.
COC(=O)CC(=O)O[C@H]1C=C[C@@H](NC(=O)OC(C)(C)C)C1	i	.	.	.	.	.	.	.
Cc1cc(Cl)ccc1OCC(=O)N1CCCN(C(=O)COc2ccc(Cl)cc2C)CC1	i	-14	i	i	i	.	.	.
Cc1ccc(-c2nc3cnccn3c2Nc2ccc3c(c2)OCO3)cc1	i	-7	-8.6*	i	i	44%*	i	i
CCn1c(CNC(=O)c2ccccc2F)nnc1SCC(=O)Nc1nncs1	i	-3	i	i	i	.	.	.
C[C@H]1CN([C@@H](C)CO)C(=O)c2cccc(NC(=O)C3CC3)c2O[C@H]1CN(C)CC1CCCCC1	i	.	.	.	.	.	.	.
SMILES	KCNK3 block	hERG rescue	KCNK9 block	KCNQ1 inh	KCNQ1 act	KCNK9 inh conf	Kir2-1 spec	HEK293 Tl ctr
CN(Cc1ccccc1)C(=O)c1ccc(NC(=O)Cc2ccc(NC(=O)C3CCCN(S(=O)(=O)c4cccc([N+](=O)[O-])c4)C3)cc2)cc1 (stereo not drawn)	i	.	.	.	.	.	.	.
COc1ccccc1N1CCN(C2CCCN(C(=O)c3ccoc3C)C2)CC1 (stereo not drawn)	i	-5	i	i	i	.	.	.
Cc1cccc(-c2nc(CSCC(=O)N3CCN(Cc4ccc5c(c4)OCO5)CC3)c(C)o2)c1	i	-23	i	i	i	.	.	.
CCOC(=O)CC(=O)CSc1nc2c(sc(=S)n2-c2ccc(OCC)cc2)c(=O)[nH]1	i	-9	i	i	i	.	.	.
N#Cc1ccsc1NC(=O)CN(Cc1ccccc1)Cc1ccccc1	i	-7	-17*	6*	i	68%*	i	59%*
O=C(Nc1cccnc1)Nc1cccc(F)c1	i	-6	i	i	i	.	.	.
CC(C)(C)n1nc2c(c1NC(=O)COc1ccc(Cl)cc1)CSC2	i	-12	-11*	i	i	45%*	i	50%*
O=C(NC1CC1)c1cccc(NC(=O)C2CCCC2)c1	i	.	.	.	.	.	.	.
CC(=O)N1CCCc2cc(S(=O)(=O)N3CCCC(C(=O)N4CCN(c5cc(C)ccc5C)CC4)C3)ccc21 (stereo not drawn)	i	-16	i	i	i	i	i	i
CCCC(=O)c1ccc(O)cc1O	i	-9	i	i	i	.	.	.
CCOC(=O)c1c(NC(=O)CCc2ccc(CC)o2)sc(C)c1C	i	-19	i	i	i	i	i	24%*
O=C(Nc1ccccc1F)c1cc(S(=O)(=O)N2CCOCC2)ccc1N1CCOCC1	i	.	.	.	.	.	.	.
Cc1cn([C@H]2C[C@H](O)[C@@H](CCC(=O)NCCN3CCCCC3)O2)c(=O)[nH]c1=O	i	.	.	.	.	.	.	.
